# Lmaj promast: Leishmania major promastigote growth inhibition, primary screen; AID 1063, 2008; Leishmania major promastigotes, resazurin fluorescence viability; inhibition, % at 10 µM; hit rate 9% among 200,000; in the data active means inhibition above about 50%;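 further: promastigotes grown with compound for 44 hours at 28 °C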
# S1P4 antag: S1P4 receptor antagonists, primary screen, cell-based; S1P4-expressing cells, antagonist mode, reporter read-out; Sphingosine 1-phosphate receptor 4 (Homo sapiens), O95977; hit rate 0.26% among 220,000; inhibition, % at 4.98 µM; AID 1510, 2009; in the data active means inhibition above about 29%;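 further: 0% = wells stimulated with agonist and 100% = vehicle wells without agonist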
# S1P4 agonist: S1P4 receptor agonists, primary screen, cell-based; Sphingosine 1-phosphate receptor 4 (Homo sapiens), O95977; S1P4-expressing cell line, agonist reporter assay; activation, % at 4.98 µM; hit rate 0.35% among 220,000; AID 1509, 2009; in the data active means activation above about 11%;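 further: 0% = DMSO vehicle and 100% = reference agonist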
# S1P3 antagonist: S1P3 receptor antagonists, primary screen, cell-based | CHO S1P3 NFAT-BLA reporter, FRET fluorescence, antagonist mode | inhibition, % at 4.98 µM | hit rate 0.27% among 170,000 | AID 485, 2006;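 active means inhibition above the plate cutoff, the mean inhibition of test wells on that plate plus 3 SD, cut at about 28% in these data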;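 further: cells challenged with S1P at its EC80 of 0.8 µM; blue over green emission ratio from cleaved BLA substrate after 4 h stimulation; 0% = S1P-stimulated wells and 100% = unstimulated DMSO-only wells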
# Target sequence (Q99500 whole entry, looked up): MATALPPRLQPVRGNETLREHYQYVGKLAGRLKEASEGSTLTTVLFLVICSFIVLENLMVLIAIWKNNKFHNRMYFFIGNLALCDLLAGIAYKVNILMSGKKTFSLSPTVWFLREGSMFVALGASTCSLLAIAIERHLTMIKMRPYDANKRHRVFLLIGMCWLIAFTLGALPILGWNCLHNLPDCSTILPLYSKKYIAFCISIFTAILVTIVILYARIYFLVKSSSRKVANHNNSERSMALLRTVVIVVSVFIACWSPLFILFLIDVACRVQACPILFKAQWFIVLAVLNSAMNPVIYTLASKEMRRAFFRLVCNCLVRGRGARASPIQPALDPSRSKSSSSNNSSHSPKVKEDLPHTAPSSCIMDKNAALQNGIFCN
# MDM2 E3 inh: MDM2-luciferase reporter signal enhancers, primary screen, MDM2 E3 ligase inhibitor project, cell-based, luminescence, 1536-well. E3 ubiquitin-protein ligase Mdm2 (Homo sapiens), Q00987. hit rate 0.11% among 210,000. signal enhancement, % at 5 µM. AID 1230, 2008. cell-based MDM2 ubiquitination luciferase reporter, 2 h; 0 = plate control, 100 = twice control, blank-subtracted;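 active means signal enhancement of 30% or more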;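 further: luminescence tracks abundance of the self-degrading MDM2-luciferase fusion protein; higher signal means inhibition of MDM2 E3 ligase activity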
#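 Assay system: stable mammalian line carrying autodegrading MDM2–luciferase fusion reporter; amount: 2000 cells seeded into each well; buffer or medium: DMEM; benchmarks: plate control and blank wells; signal: luciferase luminescence; timing: 2 h compound exposure at 37 °C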
# S1P4 ag conf: S1P4 receptor agonists, retest, confirmation, cell-based, high throughput | S1P4 agonist cell-based reporter assay | shares compounds with S1P4 agonist | hit rate 7% among 740 | activation, % at 4.98 µM; in the data active means activation above about 12%;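 further: 0% = vehicle and 100% = full reference agonist response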
# S1P1 agonist: S1P1 receptor agonists, human, counter-screen for S1P4 agonist project, cell-based | shares compounds with S1P4 agonist | S1P1 agonist cell-based assay, activation | activation, % at 4.98 µM | hit rate 4% among 740 | AID 1563, 2009; in the data active means activation above about 21%;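 further: 0% = vehicle wells and 100% = reference agonist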
# Numbers without * were called inactive; · = no result given. The entries come from a sample that favours hits as a whole.
SMILES,Lmaj promast,S1P4 antag,S1P4 agonist,S1P3 antagonist,MDM2 E3 inh,S1P4 ag conf,S1P1 agonist
Cc1noc(C)c1COC(=O)Cc1ccc(Br)cc1,-10,-5,0,-18,-2,·,·
COc1ccc(N=c2oc3cc(O)ccc3cc2C(=O)NCC2CCCO2)cc1 (configuration not stated),14,-20,12*,24,·,2,-3
COc1cccc(C2C(C(N)=O)=C(C)Nc3nc(-c4cccc(Cl)c4)nn32)c1 (configuration not stated),6,4,1,-14,-14,·,·
O=C(N/N=C1\CCCc2ccccc21)c1ccc([N+](=O)[O-])cc1,69*,-13,12*,·,·,-3,0
CC1(C)C2CCC(C2)C1(C)NC(=O)C[N+](C)(C)C (configuration not stated),·,9,0,5,-8,·,·
CCCCCC(=O)Nc1ccc(Cl)cn1,-3,-9,15*,10,-8,-1,-4
COc1ccc(N2C(=O)C(CC(N)=O)N(NC(=O)c3cccc(OC)c3)C2=S)cc1 (configuration not stated),-3,10,-2,0,15,·,·
O=C(CCCN1C(=O)/C(=C/c2ccccc2Cl)SC1=S)NNC(=O)c1ccccc1,29,-4,18*,-4,·,-3,-1
O=C(CCSc1nc(-c2ccco2)cc(C(F)(F)F)n1)N1CCN(c2ccccn2)CC1,-2,-7,-3,-13,-3,·,·
N/C(CCS(=O)(=O)c1ccc(Cl)cc1)=N\OC(=O)c1ccc(Cl)cc1,·,16,103*,-2,-1,-1,-4
Nc1cc(Cl)nnc1Cl,·,4,2,3,-7,·,·
COc1ccc(Cl)cc1N(CC(=O)NCC(C)C)S(=O)(=O)c1ccc(C)c([N+](=O)[O-])c1,9,-11,25*,4,-7,-2,-5
CCCCC(CC)CNC(=O)C1CC=CCC1C(=O)O (configuration not stated),36,-13,1,1,-7,·,·
CCNC(=S)N(Cc1ccco1)Cc1cc2cc(OCC)ccc2[nH]c1=O,33,5,1,9,·,·,·
O=[n+]1cc(-c2ccc(Cl)cc2)n([O-])c2c1CCCCC2,-7,8,-1,12,-3,·,·
Cc1ccc(C2=NNC(c3ccc(Cl)cc3)=Nc3ccccc32)o1,8,-17,0,0,-5,·,·
Cc1ccc(C(=O)NCCc2nnc3ccc(SCC(=O)Nc4c(C)cc(C)cc4C)nn23)cc1,-5,-13,13*,9,-9,-1,-3
CCN(CC)S(=O)(=O)c1ccc(C(=O)NNc2nc(-c3ccccc3)c3cc(Br)ccc3n2)cc1,-2,-11,13*,-1,-9,-2,3
CCCc1[nH]nc2c1C(c1ccccc1OC)C(C#N)=C(N)O2 (configuration not stated),18,13,-1,10,-5,·,·
Cc1cccc(OCC(=O)Nc2ncn[nH]2)c1C,·,-20,24*,-3,·,-3,-4
O=C(O)c1cccc(C(=O)c2cccc(C(=O)O)c2)c1,15,-8,41*,4,-19,-3,0
CC(C)(C)c1ccc(OCC(=O)Nc2ccc3c4c(cccc24)C(=O)NC3=O)cc1,13,-11,19*,-7,-12,1,-4
CC(=O)NCCCc1nc2ccccc2n1Cc1c(F)cccc1Cl,·,-10,52*,3,-24,-2,-6
Cc1ccccc1OCCCCn1cnc2ccccc21,11,-10,1,·,4,·,·
CCCN(CCC)C(=O)CC(c1ccccc1)c1cc(C)ccc1O (configuration not stated),14,-8,51*,·,-17,-2,2
SMILES,Lmaj promast,S1P4 antag,S1P4 agonist,S1P3 antagonist,MDM2 E3 inh,S1P4 ag conf,S1P1 agonist
O=C(NC12CC3CC(CC(C3)C1)C2)c1cncc(O)c1,-10,-15,1,·,-6,·,·
COc1ccccc1-c1c(C)nn2c(N3CCN(c4ccccc4OC)CC3)cc(C)nc12,32,-1,1,-5,-10,·,·
O=C(Nc1ccc(S(=O)(=O)Nc2ncccn2)cc1)C1=NN(c2ccccc2)C(=O)CC1,·,1,-1,5,-11,·,·
CCOc1cc(CNC)ccc1OCC(=O)NC(C)(C)C,4,-5,0,-9,-30,·,·
Fc1ccc(C(c2nnnn2C2CCCC2)N2CCc3ccccc32)cc1 (configuration not stated),3,4,-3,·,-8,·,·
COc1cc(NC2=CC(=O)CC(C)(C)C2)cc(OC)c1,-2,-2,28*,-12,-8,-1,3
N#Cc1cnn2ccc(-c3cc(N4CCOCC4)ccc3[N+](=O)[O-])nc12,1,-10,14*,17,-9,-2,3
CCn1c2c(c(=N)c3c1CCC3)CCC2,32,-8,1,-19,14,·,·
COc1ccccc1-c1ccc(/C=C2\C=CC(=O)O2)o1,·,2,0,20,-16,·,·
Cc1ccc(C(C)C)c(OCC(O)CN2CCN(CCO)CC2)c1 (configuration not stated),1,-12,0,·,1,·,·
CCN(CC)c1ccc(-c2n[nH]c(=S)n2-c2ccccc2)cc1,0,-17,12*,1,-6,-1,0
C=CCNC(=S)N/N=C/c1ccc(C)cc1C,4,8,48*,12,-14,-3,-3
COc1ccc(-c2nn(-c3ccccc3)cc2CO)cc1,17,-7,2,·,-7,·,·
CCn1cc(/C=C/C(=O)Nc2c(C)nn(Cc3ccccc3C)c2C)cn1,4,-19,20*,-3,0,-1,3
O=C(Nc1ccc(Br)cc1)c1csc(-c2ccncc2)n1,10,10,19*,-8,-5,-2,-3
CCOC(=O)c1cc(C#N)c(N2CCCC2)nc1-c1ccccc1,2,-5,-3,·,9,·,·
CCn1c(SCC(=O)N2c3ccccc3CC2C)nnc1-c1ccco1 (configuration not stated),0,-2,-1,·,·,·,·
COc1ccc(C2=NOC(C(=O)NC(C)(C)C)C2)cc1 (configuration not stated),0,-16,23*,-5,9,-2,-9
Cc1cc(NC(=O)CCC(=O)N(Cc2ccccc2)C2(C(=O)NC3CCCCC3)CCCC2)no1,14,6,0,-11,-21,·,·
Cc1ccccc1-n1c(=O)c(C#N)cc2c(=O)n3ccccc3nc21,4,-39,44*,·,-33,27*,46*
Cc1ccc(NC(=O)c2oc3ccc(S(=O)(=O)N4CCC5(CC4)OCCO5)cc3c2C)cc1C,15,3,49*,1,-14,-2,-5

# High-throughput results as filed in PubChem BioAssay.
